Measured values as given in PMC10089208 (Proceedings of the National Academy of Sciences of the …, 2023).
Bridge positions count the residues as written; N and C are the ends. Peptide text beside a SMILES is read from it.

B1: Wnt3a: human Wnt3a, canonical, overexpressed (protein, UniProt P56704 19-352, looked up)
Protein Wnt-3a: SYPIWWSLAVGPQYSSLGSQPILCASIPGLVPKQLRFCRNYVEIMPSVAEGIKIGIQECQHQFRGRRWNCTTVHDSLAIFGPVLDKATRESAFVHAIASAGVAFAVTRSCAEGTAAICGCSSRHQGSPGKGWKWGGCSEDIEFGGMVSREFADARENRPDARSAMNRHNNEAGRQAIASHMHLKCKCHGLSGSCEVKTCWWSQPDFRAIGDFLKDKYDSASEMVVEKHRESRGWVETLRPRYTYFKVPTERDLVYYEASPNFCEPNPETGSFGTRDRTCNVSSHGIDGCDLLCCGRGHNARAERRREKCRCVFHWCCYVSCQECTRVYDVHTCK
B2: YW210.09 Fab (Fab, V domains shown)
VH: EVQLVESGGGLVQPGGSLRLSCAASGFTFTNSYIHWVRQAPGKGLEWVGWITPYGGYTNYADSVKGRFTISADTSKNTAYLQMNSLRAEDTAVYYCARGSGHVNAVKNYGYVMDYWGQGTLVTVSS
VL: DIQMTQSPSSLSASVGDRVTITCRASQDVSTAVAWYQQKPGKAPKLLIYSASFLYSGVPSRFSGSGSGTDFTLTISSLQPEDFATYYCQQSYTTPPTFGQGTKVEIK
B3: Wnt1: human Wnt1, canonical, overexpressed (protein, UniProt P04628 28-370, looked up)
Proto-oncogene Wnt-1: ANSSGRWWGIVNVASSTNLLTDSKSLQLVLEPSLQLLSRKQRRLIRQNPGILHSVSGGLQSAVRECKWQFRNRRWNCPTAPGPHLFGKIVNRGCRETAFIFAITSAGVTHSVARSCSEGSIESCTCDYRRRGPGGPDWHWGGCSDNIDFGRLFGREFVDSGEKGRDLRFLMNLHNNEAGRTTVFSEMRQECKCHGMSGSCTVRTCWMRLPTLRAVGDVLRDRFDGASRVLYGNRGSNRASRAELLRLEPEDPAHKPPSPHDLVYFEKSPNFCTYSGRLGTAGTAGRACNSSSPALDGCELLCCGRGHRTRTQRVTERCNCTFHWCCHVSCRNCTHTRVLHECL

Assays:
LRP6E1E2 = test: ELISA competition assay of Wnt.cys peptides with Fab YW210 for LRP6E1E2; type: binding, human; settings: LRP6E1E2 constant at 3x EC50, serial dilution of YW210
[1] = tested on: Wnt1-mediated β-catenin signaling; test: TOPbrite dual-luciferase reporter assay, inhibition of Wnt1-mediated signaling; type: cell-based, human; settings: HEK293 TOPbrite cells transfected with Wnt1; treatment 6 h before measurement
Procedure, shortened: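 Wnt1 construct was transfected with FuGENE HD into TOPbrite/Renilla HEK293 cells (DMEM/F12, 10% FBS, hygromycin, 37 °C), seeded 24 h earlier, then incubated 24–48 h. Linker peptides or LRP6 Fabs were added 6 h before reading. Dual-Glo firefly/Renilla luminescence ratio was calculated, in some instances normalized to nontreated controls.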

Reck = test: ELISA binding of linker peptides to Reck; settings: immobilised biotinylated peptide
Procedure, shortened: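 Neutravidin-coated (5 μg/mL) plates blocked with 0.5% BSA/PBS for 2 h at room temperature, then loaded with 1 μg biotinylated linker peptide per well. Serial dilutions of His-tagged Reck in PBS/0.5% BSA/0.05% Tween 20 were incubated for 45 min at room temperature. After washing, bound protein was detected with HRP anti-His (1:5,000, 45 min) and TMB, reading absorbance at 450 nm.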

[2] = tested on: HEK293 TOPbrite reporter cells, β-catenin signaling; type: cell-based, human; settings: transfection of 0 to 25 ng construct, 24 to 48 h; normalized to empty vector
Procedure, shortened: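 HEK293 cells carried a stable firefly TOPbrite Wnt reporter plus pRL-SV40 Renilla and were kept in DMEM/F12 (50:50) with 10% FBS, GlutaMAX and 40 μg/mL hygromycin at 37 °C, 5% CO2. Cells were seeded at 20,000–40,000 per well, grown 24 h, then transfected with 0–25 ng Wnt or chimera construct using FuGENE HD. After 24–48 h, Dual-Glo firefly/Renilla ratio was normalized to empty vector.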

[3] = tested on: HEK293 luciferase reporter cells, phospho-LRP6 and active β-catenin; type: cell-based, human; settings: overexpression, 250 ng DNA, 24 h, Western blot
[4] = biological target: hLRP6_(E1E2) (residues 20 to 631), C-terminal hexahistidine-tag, for ELISA (human, UniProt O75581); test: ELISA
Chain of hLRP6_(E1E2) (residues 20 to 631), C-terminal hexahistidine-tag, for ELISA (O75581 20-631): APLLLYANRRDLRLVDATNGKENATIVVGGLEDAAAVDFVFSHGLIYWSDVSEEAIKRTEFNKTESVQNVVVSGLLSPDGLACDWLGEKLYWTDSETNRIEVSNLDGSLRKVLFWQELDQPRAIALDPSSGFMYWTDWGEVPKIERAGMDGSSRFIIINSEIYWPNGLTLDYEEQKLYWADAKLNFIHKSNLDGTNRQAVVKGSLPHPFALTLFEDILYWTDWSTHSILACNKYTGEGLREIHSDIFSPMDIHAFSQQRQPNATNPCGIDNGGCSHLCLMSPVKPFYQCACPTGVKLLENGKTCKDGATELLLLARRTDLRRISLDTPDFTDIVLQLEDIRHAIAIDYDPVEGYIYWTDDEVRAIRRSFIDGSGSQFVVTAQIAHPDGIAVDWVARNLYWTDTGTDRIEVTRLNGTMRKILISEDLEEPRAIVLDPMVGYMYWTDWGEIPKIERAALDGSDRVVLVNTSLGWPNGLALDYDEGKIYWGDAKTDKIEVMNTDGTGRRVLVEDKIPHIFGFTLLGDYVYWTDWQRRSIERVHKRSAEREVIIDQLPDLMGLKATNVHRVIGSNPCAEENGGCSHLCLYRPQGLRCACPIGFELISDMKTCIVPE

Row | Molecule | competition of Fab YW210 with the peptide for LRP6E1E2 binding (LRP6E1E2) | inhibition of Wnt1-mediated β-catenin signaling [1] | further results
1 | CSCC[C@@H]1NC(=O)[C@H](C(C)C)NC(=O)[C@H](CCC(N)=O)NC(=O)[C@H](C(C)C)NC(=O)[C@@H](NC(=O)CN)CSSC[C@@H](C(=O)N[C@H](C(=O)O)C(C)C)NC(=O)[C@H](CC(=O)O)NC(=O)[C@H]([C@@H](C)O)NC(=O)[C@H](CCCNC(=N)N)NC(=O)[C@H]([C@@H](C)O)NC(=O)[C@H](C)NC(=O)[C@H](CCCNC(=N)N)NC(=O)[C@H](CCCNC(=N)N)NC(=O)[C@H](Cc2ccc(O)cc2)NC(=O)CNC(=O)[C@H](CCC(N)=O)NC(=O)[C@H](CCCNC(=N)N)NC(=O)[C@H](C)NC(=O)[C@H](C)NC(=O)[C@H]([C@@H](C)O)NC(=O)[C@H](Cc2ccccc2)NC(=O)[C@H](CC(N)=O)NC(=O)[C@H](C)NC(=O)CNC(=O)[C@H](CC(=O)O)NC(=O)[C@H](CCC(N)=O)NC(=O)[C@H]([C@@H](C)O)NC(=O)[C@H](C)NC1=O [W2b.cys] (H-GCVQVMATQDGANFTAARQGYRRATRTDCV-OH; disulfide 2-29; N-terminus and C-terminus assumed) | competed strongly | inhibited | –
2 | CC(C)C[C@@H]1NC(=O)[C@H](CCC(=O)O)NC(=O)[C@H](C)NC(=O)[C@H](CCCNC(=N)N)NC(=O)[C@H](CO)NC(=O)[C@H](C)NC(=O)[C@H](CCCNC(=N)N)NC(=O)[C@H](CC(N)=O)NC(=O)[C@H](CO)NC(=O)CNC(=O)[C@H](CCCNC(=N)N)NC(=O)[C@H](CC(N)=O)NC(=O)CNC(=O)[C@H](Cc2ccc(O)cc2)NC(=O)[C@H](CC(C)C)NC(=O)[C@H](C(C)C)NC(=O)[C@H](CCCNC(=N)N)NC(=O)[C@H](CO)NC(=O)[C@@H](NC(=O)CN)CSSC[C@@H](C(=O)N[C@H](C(=O)O)C(C)C)NC(=O)[C@H](CC(=O)O)NC(=O)[C@H](Cc2c[nH]cn2)NC(=O)[C@@H]2CCCN2C(=O)[C@H](CO)NC(=O)[C@@H]2CCCN2C(=O)[C@@H]2CCCN2C(=O)[C@H](CCCCN)NC(=O)[C@H](Cc2c[nH]cn2)NC(=O)[C@H](C)NC(=O)[C@@H]2CCCN2C(=O)[C@H](CC(=O)O)NC(=O)[C@H](CCC(=O)O)NC(=O)[C@@H]2CCCN2C(=O)[C@H](CCC(=O)O)NC(=O)[C@H](CC(C)C)NC(=O)[C@H](CCCNC(=N)N)NC(=O)[C@H](CC(C)C)NC1=O [W1.cys] (H-GCSRVLYGNRGSNRASRAELLRLEPEDPAHKPPSPHDCV-OH; disulfide 2-38; N-terminus and C-terminus assumed) | competed strongly | inhibited | –
3 | CSCC[C@@H]1NC(=O)[C@H](CCC(=O)O)NC(=O)[C@H](CO)NC(=O)[C@@H](NC(=O)[C@@H](N)CO)CSSC[C@@H](C(=O)N[C@H](C(=O)O)C(C)C)NC(=O)[C@H](CC(=O)O)NC(=O)[C@H](CCCNC(=N)N)NC(=O)[C@H](CCC(=O)O)NC(=O)[C@H]([C@@H](C)O)NC(=O)[C@@H]2CCCN2C(=O)[C@H](C(C)C)NC(=O)[C@H](CCCCN)NC(=O)[C@H](Cc2ccccc2)NC(=O)[C@H](Cc2ccc(O)cc2)NC(=O)[C@H]([C@@H](C)O)NC(=O)[C@H](Cc2ccc(O)cc2)NC(=O)[C@H](CCCNC(=N)N)NC(=O)[C@@H]2CCCN2C(=O)[C@H](CCCNC(=N)N)NC(=O)[C@H](CC(C)C)NC(=O)[C@H]([C@@H](C)O)NC(=O)[C@H](CCC(=O)O)NC(=O)[C@H](C(C)C)NC(=O)[C@H](Cc2c[nH]c3ccccc23)NC(=O)CNC(=O)[C@H](CCCNC(=N)N)NC(=O)[C@H](CO)NC(=O)[C@H](CCC(=O)O)NC(=O)[C@H](CCCNC(=N)N)NC(=O)[C@H](Cc2c[nH]cn2)NC(=O)[C@H](CCCCN)NC(=O)[C@H](CCC(=O)O)NC(=O)[C@H](C(C)C)NC(=O)[C@H](C(C)C)NC1=O [W3a.cys] (H-SCSEMVVEKHRESRGWVETLRPRYTYFKVPTERDCV-OH; disulfide 2-35; N-terminus and C-terminus assumed) | could not be outcompeted | – | –
4 | CC[C@H](C)[C@@H]1NC(=O)[C@H](CCCCN)NC(=O)[C@H](CC(C)C)NC(=O)[C@H](Cc2ccccc2)NC(=O)[C@H]([C@@H](C)O)NC(=O)[C@@H]2CCCN2C(=O)[C@H](CCCNC(=N)N)NC(=O)[C@H](CCCCN)NC(=O)[C@H](CC(N)=O)NC(=O)[C@H](CCCNC(=N)N)NC(=O)[C@H](CO)NC(=O)[C@H](C)NC(=O)[C@H](CCCNC(=N)N)NC(=O)[C@H](C(C)C)NC(=O)[C@@H]2CCCN2C(=O)[C@H](CCC(=O)O)NC(=O)[C@H](C(C)C)NC(=O)[C@H](Cc2c[nH]cn2)NC(=O)[C@H](C(C)C)NC(=O)[C@@H](NC(=O)[C@@H](N)CCC(=O)O)CSSC[C@@H](C(=O)N[C@H](C(=O)O)C(C)C)NC(=O)[C@H](CC(=O)O)NC(=O)[C@H]([C@@H](C)O)NC(=O)[C@H](CC(=O)O)NC(=O)[C@H](CCSC)NC(=O)[C@@H]2CCCN2C(=O)[C@H](CCCCN)NC(=O)[C@H](CCCNC(=N)N)NC(=O)[C@H](Cc2ccc(O)cc2)NC(=O)[C@H](CO)NC(=O)[C@H](CC(C)C)NC(=O)[C@@H]2CCCN2C(=O)[C@H](CCCCN)NC(=O)[C@H](CCCCN)NC1=O [W7a.cys] (H-ECVHVEPVRASRNKRPTFLKIKKPLSYRKPMDTDCV-OH; disulfide 2-35; N-terminus and C-terminus assumed) | partially | inhibited | binding to Reck (Reck): bound Reck
5 | YW210: Fab that binds predominantly to the LRP6 E1 domain [reference compound] | – | inhibited Wnt1-induced signaling | –
6 | B1 | – | – | β-catenin signaling induced by overexpression (TOPbrite) [2]: induced β-catenin signaling; LRP6 phosphorylation [3]: induced; accumulation of active (nonphosphorylated) β-catenin [3]: induced
7 | B2 | – | – | binding result [4]: binds
8 | B3 | – | – | β-catenin signaling induced by overexpression (TOPbrite) [2]: induced β-catenin signaling; LRP6 phosphorylation [3]: induced; accumulation of active (nonphosphorylated) β-catenin [3]: induced
